# Results as given in ChEMBL document CHEMBL1156780, “6-(Het)aryl-7-deazapurine ribonucleosides as novel potent cytostatic agents” (J Med Chem, 2010).
# Columns and labels:
# [1] = Cytotoxicity against human HeLaS3 cells after 3 days by XTT assay; type: functional, cell-based; conditions: HeLa S3, 72 h
# [2] = Cytostatic activity against human Hs578 cells after 5 days by SRB assay; type: functional; conditions: Hs578, 120 h
# Summary of the method: (§1)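 Cells seeded in RPMI (colon, breast, lung lines), MEM (Du145) or F12K (PC3) with 10% FBS, 37 °C overnight. Day-zero plates fixed with cold 10% TCA. Compounds added as 5-fold serial dilutions for 5 days. Fixed, stained with 0.057% SRB in 1% acetic acid, dye solubilized in 10 mM Tris pH 10.5, A500 read. Growth % corrected for day-0 OD; GIC₅₀ from sigmoidal fit.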
# [3] = system: A549; assay: Cytostatic activity against human A549 cells after 5 days by SRB assay; type: functional; conditions: A549, 120 h; summary of the method: as §1
# [4] = system: DU-145; assay: Cytostatic activity against human DU145 cells after 5 days by SRB assay; type: functional; conditions: DU-145, 120 h; summary of the method: as §1
# [5] = system: HCT-116; assay: Cytostatic activity against human HCT116 cells after 5 days by SRB assay; type: functional; conditions: HCT-116, 120 h; summary of the method: as §1
# [6] = system: DU-145; assay: Cellular uptake ion human DU145 cells assessed as monophosphate level measured per million cells after 6 hrs; type: functional
# Summary of the method: (§2)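 Du145 cells incubated with 10 μM compound for 6 or 24 h, PBS-washed, trypsinized, pelleted, spun through Nyosil M25 oil. Extracts analysed by LC/MS/MS for parent nucleoside, monophosphate and triphosphate. Standards and QC samples prepared in untreated-cell extracts. Expressed as pmol per million cells.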
# [7] = system: DU-145; assay: Cellular uptake ion human DU145 cells measured per million cells after 24 hrs; type: functional; summary of the method: as §2
# [8] = system: DU-145; assay: Cellular uptake ion human DU145 cells assessed as monophosphate level measured per million cells after 24 hrs; type: functional; summary of the method: as §2
# [9] = system: DU-145; assay: Cellular uptake ion human DU145 cells assessed as triphosphate level measured per million cells after 24 hrs
# [10] = system: CCRF-CEM; assay: Cytotoxicity against human CCRF-CEM cells after 3 days by XTT assay; type: functional, cell-based; conditions: 72 h
# Summary of the method: (§3)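 Cell viability of CCRF-CEM, HL60 and HeLa cells measured by XTT assay after 72 h incubation with compounds. IC₅₀ taken as mean of 2–4 independent experiments.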
# [11] = system: DU-145; assay: Cellular uptake ion human DU145 cells measured per million cells after 6 hrs; type: functional; summary of the method: as §2
# [12] = system: DU-145; assay: Cellular uptake ion human DU145 cells assessed as triphosphate level measured per million cells after 6 hrs
# [13] = system: HL-60; assay: Cytotoxicity against human HL60 cells after 3 days by XTT assay; type: functional, cell-based; conditions: HL-60, 72 h; summary of the method: as §3
# [14] = system: CCRF-CEM; assay: Inhibition of DNA synthesis in human CCRF-CEM assessed as assessed as BrdU incorporation at 5 x GIC50 after 24 by flow cytometry; type: functional; design: scale not given: the % may be the effect or the level left
# Summary of the method: (§4)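 Culture as for cell cycle work (CCRF-CEM, 24 h, 1× or 5× GIC₅₀). Pulse with 10 μM BrdU for 30 min before harvest. Fixed in 70% ethanol, DNA denatured in 2 M HCl, neutralized with 0.1 M borax. Stained with anti-BrdU and FITC secondary, plus PI 0.1 mg/mL and RNase A. BrdU+ cells counted by flow cytometry.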
# [15] = system: HCT-15; assay: Cytotoxicity against human HCT15 cells after 5 days by SRB assay; type: functional; conditions: HCT-15, 120 h; summary of the method: as §1
# [16] = system: CCRF-CEM; assay: Cell cycle arrest in human CCRF-CEM assessed as accumulation at S phase at 1 x GIC50 after 24 hrs by flow cytometry; type: functional
# Summary of the method: (§5)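 Subconfluent CCRF-CEM (5 × 10⁵ cells/mL, RPMI 1640 + 10% FCS, 37 °C CO₂) exposed 24 h at 1× or 5× GIC₅₀, vehicle controls alongside. Cells fixed overnight in 70% ethanol at -20 °C, hypotonic citrate wash, RNase 50 μg/mL, propidium iodide stain, 488 nm flow cytometry. Sub-G1 = particles with PI content below G0/G1 cells. Reported as % of total cells.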
# [17] = system: CCRF-CEM; assay: Cell cycle arrest in human CCRF-CEM assessed as accumulation at G1 phase at 1 x GIC50 after 24 hrs by flow cytometry; type: functional; summary of the method: as §5
# [18] = system: CCRF-CEM; assay: Inhibition of RNA synthesis in human CCRF-CEM assessed as assessed as BrdU incorporation at 1 x GIC50 after 24 by flow cytometry; type: functional; design: scale not given: the % may be the effect or the level left
# Summary of the method: (§6)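 CCRF-CEM culture as for cell cycle (24 h, 1× or 5× GIC₅₀). Cells pulsed 30 min with 1 mM bromouridine before harvest. Fixed in 1% paraformaldehyde/0.05% NP-40. Stained with anti-BrdU antibody cross-reacting with BrU, then FITC secondary, PI and RNase A. BrU+ cells quantified by 488 nm flow cytometry.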
# [19] = system: CCRF-CEM; assay: Cell cycle arrest in human CCRF-CEM assessed as accumulation at G2/M phase at 5 x GIC50 after 24 hrs by flow cytometry; type: functional; summary of the method: as §5
# [20] = system: CCRF-CEM; assay: Cell cycle arrest in human CCRF-CEM assessed as accumulation at subG1 phase at 1 x GIC50 after 24 hrs by flow cytometry; type: functional; summary of the method: as §5
# [21] = system: NCI-H23; assay: Cytotoxicity against human NCI-H23 cells after 5 days by SRB assay; type: functional; conditions: NCI-H23, 120 h; summary of the method: as §1
# [22] = system: CCRF-CEM; assay: Cell cycle arrest in human CCRF-CEM assessed as accumulation at G2/M phase at 1 x GIC50 after 24 hrs by flow cytometry; type: functional; summary of the method: as §5
# [23] = system: CCRF-CEM; assay: Cell cycle arrest in human CCRF-CEM assessed as accumulation at subG1 phase at 5 x GIC50 after 24 hrs by flow cytometry; type: functional; summary of the method: as §5
# [24] = system: CCRF-CEM; assay: Inhibition of RNA synthesis in human CCRF-CEM assessed as assessed as BrdU incorporation at 5 x GIC50 after 24 by flow cytometry; type: functional; design: scale not given: the % may be the effect or the level left; summary of the method: as §6
# [25] = system: PC-3; assay: Cytotoxicity against human PC3 cells after 5 days by SRB assay; type: functional; conditions: PC-3, 120 h; summary of the method: as §1
# [26] = system: CCRF-CEM; assay: Antimitotic activity in human CCRF-CEM cells assessed as decrease in mitotic histone H3 at 5 x GIC50; type: functional; design: scale not given: the % may be the effect or the level left
# Summary of the method: (§7)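 CCRF-CEM cells seeded subconfluent at 5 × 10⁵ cells/mL in RPMI 1640 with 10% FCS, 10 mM glutamine, penicillin/streptomycin, 37 °C humidified CO₂. Exposed 24 h at 1× or 5× GIC₅₀; vehicle controls harvested at 24 h. Ethanol-fixed cells labelled with anti-phospho-histone H3 Ser10 and mitotic cells counted by flow cytometry as % of total population.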
# [27] = system: CCRF-CEM; assay: Antimitotic activity in human CCRF-CEM cells assessed as decrease in mitotic histone H3 at 1 x GIC50; type: functional; design: scale not given: the % may be the effect or the level left; summary of the method: as §7
# [28] = system: CCRF-CEM; assay: Cell cycle arrest in human CCRF-CEM assessed as accumulation at G1 phase at 5 x GIC50 after 24 hrs by flow cytometry; type: functional; summary of the method: as §5
# [29] = system: CCRF-CEM; assay: Cell cycle arrest in human CCRF-CEM assessed as accumulation at S phase at 5 x GIC50 after 24 hrs by flow cytometry; type: functional; summary of the method: as §5
# [30] = system: CCRF-CEM; assay: Inhibition of DNA synthesis in human CCRF-CEM assessed as assessed as BrdU incorporation at 1 x GIC50 after 24 by flow cytometry; type: functional; design: scale not given: the % may be the effect or the level left; summary of the method: as §4
# [31] = system: BT-549; assay: Cytotoxicity against human BT549 cells after 5 days by SRB assay; type: functional; conditions: BT-549, 120 h; summary of the method: as §1
# [32] = system: CCRF-CEM; assay: Inhibition of RNA synthesis in human CCRF-CEM assessed as assessed as BrdU incorporation after 24 by flow cytometry; type: functional
# [33] = system: CCRF-CEM; assay: Inhibition of DNA synthesis in human CCRF-CEM assessed as assessed as BrdU incorporation after 24 by flow cytometry; type: functional
GI50 [3],GI50 [4],GI50 [5],Compound,IC50 [1],GI50 [2],Activity [6],Activity [7],Activity [8],triphosphate (NTP) level [9],IC50 [10],Activity [11],triphosphate (NTP) level [12],IC50 [13],Activity [14],GI50 [15],Activity [16],Activity [17],Activity [18],Activity [19],Activity [20],other results
> 10000 nM,> 10000 nM,> 10000 nM,OC[C@H]1O[C@@H](n2cc(Cl)c3c(-c4ccco4)ncnc32)[C@H](O)[C@@H]1O,> 40000 nM,> 10000 nM,164 pmol,45 pmol,332 pmol,21.2 pmol,3800 nM,20.1 pmol,19.2 pmol,21600 nM,,,,,,,,
45 nM,9 nM,49 nM,OC[C@H]1O[C@@H](n2ccc3c(-c4cccs4)ncnc32)[C@H](O)[C@@H]1O,8800 nM,100 nM,,,,,290 nM,,,1200 nM,38.3%,78 nM,42.2%,45.5%,28.5%,6%,13.7%,GI50 [21]: 430 nM; Activity [22]: 12.2%; Activity [23]: 55%; Activity [24]: 3.5%; GI50 [25]: 33 nM; Activity [26]: 0.44%; Activity [27]: 0.87%; Activity [28]: 47%; Activity [29]: 47%; Activity [30]: 55.5%; GI50 [31]: 23 nM
88 nM,7 nM,78 nM,OC[C@H]1O[C@@H](n2ccc3c(-c4ccco4)ncnc32)[C@H](O)[C@@H]1O,770 nM,49 nM,4124 pmol,207 pmol,6842 pmol,109 pmol,310 nM,950 pmol,88.4 pmol,810 nM,31.3%,20 nM,42.2%,44.9%,28.7%,6.8%,16.5%,inhibition (INH) [32]: 4.7%; inhibition (INH) [33]: 31.33%; GI50 [21]: 130 nM; Activity [22]: 12.9%; Activity [23]: 60.2%; Activity [24]: 4.7%; GI50 [25]: 14 nM; Activity [26]: 0.48%; Activity [27]: 1.21%; Activity [28]: 46.7%; Activity [29]: 44.6%; Activity [30]: 54.3%; GI50 [31]: 12 nM
